Measured values taken from ChEMBL document CHEMBL1132167, “Flavonoid-related modulators of multidrug resistance: synthesis, pharmacological activity, and structure-activity relationships” (J Med Chem, 1999).

Tests used:
[1] = biological target: T1, ATP-dependent translocase ABCB1 (Homo sapiens, UniProt P08183); assay: Pgp transport inhibitory activity at 5 uM was measured by JC-1 accumulation assay method using JC-1 as substrate; assay type: functional
Procedure, shortened: (§1)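 JC-1 stock (1 mg/mL in DMSO) diluted to 5 μg/mL in PBS with 1 g/L glucose, then filtered to remove aggregates (monomer 0.2 μM final). Washed K562/DOX cells at 5×10^5/mL were incubated with JC-1 and compound concurrently at 37 °C, DMSO ≤0.5%. Fluorescence (485/590 nm) was followed to plateau, about 2 h. Accumulation is expressed as % of the 5 μM S9788 plate control after subtracting JC-1 alone. Mean of ≥2 experiments.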

K562 [2] = assay: Ability to potentiate DOX cytotoxicity on K562/DOX MDR cells. Cell survival was assayed by MTT conversion; assay type: functional, cell-based; details: Homo sapiens
Procedure, shortened: (§2)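 K562/DOX human erythroleukemia cells (doxorubicin-selected, Pgp-overexpressing; RPMI-1640 + 10% FCS) exposed 72 h to seven graded doxorubicin concentrations (six wells each) plus tested compound at 1 or 5 μM, DMSO ≤0.1% final. MTT formazan dissolved in DMSO, A570 read. Survival relative to untreated wells; DOX IC50 by linear interpolation; MF = IC50(DOX alone)/IC50(DOX + compound). Mean of ≥2 independent experiments.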

[3] = (§3) modulation factor: IC50 (uM); assay type: functional
[4] = biological target: T1, ATP-dependent translocase ABCB1; assay: Pgp transport inhibitory activity at 10 uM was measured by JC-1 accumulation assay method using JC-1 as substrate; assay type: functional; procedure, shortened: as §1
[5] = biological target: T1, ATP-dependent translocase ABCB1; assay: Pgp transport inhibitory activity at 1 uM was measured by JC-1 accumulation assay method using JC-1 as substrate; assay type: functional; procedure, shortened: as §1
[6] = as §3; assay type: functional; remark: listed apart in the source
K562 [7] = assay: Modulation factor: IC50(DOX alone)/IC50(DOX+modulator); assay type: functional, Homo sapiens; procedure, shortened: as §2
[8] = Modulation factor: IC50(DOX alone)/IC50(DOX+modulator).; assay type: functional; procedure, shortened: as §2

T1 sequence (P08183 whole entry): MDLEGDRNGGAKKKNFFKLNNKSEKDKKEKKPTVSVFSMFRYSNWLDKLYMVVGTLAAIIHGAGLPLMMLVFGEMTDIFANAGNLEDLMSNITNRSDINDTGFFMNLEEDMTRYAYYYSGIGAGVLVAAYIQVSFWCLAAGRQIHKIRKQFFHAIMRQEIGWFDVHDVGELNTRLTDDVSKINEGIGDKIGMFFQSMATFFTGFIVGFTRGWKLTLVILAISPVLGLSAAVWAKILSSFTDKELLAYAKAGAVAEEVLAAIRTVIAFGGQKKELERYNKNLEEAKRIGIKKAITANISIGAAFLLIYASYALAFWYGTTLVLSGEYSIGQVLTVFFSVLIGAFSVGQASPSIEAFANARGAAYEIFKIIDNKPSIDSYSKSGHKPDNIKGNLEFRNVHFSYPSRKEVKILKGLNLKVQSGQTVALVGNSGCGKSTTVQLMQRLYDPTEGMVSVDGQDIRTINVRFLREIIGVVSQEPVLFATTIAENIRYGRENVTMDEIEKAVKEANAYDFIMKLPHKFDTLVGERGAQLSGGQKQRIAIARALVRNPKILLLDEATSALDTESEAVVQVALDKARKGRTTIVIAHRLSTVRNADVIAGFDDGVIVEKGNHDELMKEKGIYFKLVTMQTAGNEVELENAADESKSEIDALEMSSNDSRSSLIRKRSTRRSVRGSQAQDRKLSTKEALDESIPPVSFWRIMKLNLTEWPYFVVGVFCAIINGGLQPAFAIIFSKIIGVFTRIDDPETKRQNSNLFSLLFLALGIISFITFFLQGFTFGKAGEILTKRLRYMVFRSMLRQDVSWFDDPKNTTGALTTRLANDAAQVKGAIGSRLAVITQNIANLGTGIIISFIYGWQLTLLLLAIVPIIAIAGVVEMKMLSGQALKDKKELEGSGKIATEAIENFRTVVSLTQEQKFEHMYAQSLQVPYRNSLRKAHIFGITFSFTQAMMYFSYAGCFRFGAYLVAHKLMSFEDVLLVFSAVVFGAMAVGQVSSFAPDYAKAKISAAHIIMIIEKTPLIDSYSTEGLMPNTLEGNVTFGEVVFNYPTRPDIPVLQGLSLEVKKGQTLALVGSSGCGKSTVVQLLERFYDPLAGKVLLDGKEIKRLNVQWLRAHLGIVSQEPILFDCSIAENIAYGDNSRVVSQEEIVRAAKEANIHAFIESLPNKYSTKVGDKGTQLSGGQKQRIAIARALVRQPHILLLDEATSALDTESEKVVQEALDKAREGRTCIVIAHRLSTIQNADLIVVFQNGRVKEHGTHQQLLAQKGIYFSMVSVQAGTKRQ

Relative JC-1 accumulation [1] | Relative JC-1 accumulation [4] | Relative JC-1 accumulation [5] | SMILES | IC50 (K562 [2]) | Modulation factor [3] | Modulation factor [6] | Modulation factor (K562 [7]) | Modulation factor [8]
69 | 73 | 14 | CCOC(=O)COc1cc(-c2cc(=O)c3c(O)cc(OCC(=O)N4CCN(Cc5ccc(OC)c(OC)c5OC)CC4)cc3o2)ccc1OC | > 20 µM |  |  | 9 | 22
3 | 8 | 0 | COc1ccc(C2CC(=O)c3c(O)cc(OCC(=O)N4CCN(Cc5cc(OC)c(OC)c(OC)c5)CC4)cc3O2)cc1O (configuration not stated) | > 20 µM |  |  | 2 | 21
56 | 59 | 7 | CCOC(=O)COc1cc(O)c2c(=O)cc(-c3ccc(OC)c(OCC(=O)N4CCN(Cc5ccc(OC)c(OC)c5OC)CC4)c3)oc2c1 | > 20 µM |  |  | 3 | 17
82 | 91 | 33 | COc1ccc(C2CC(=O)c3c(O)cc(OCC(=O)N4CCN(Cc5ccc(OC)c(OC)c5OC)CC4)cc3O2)cc1OC(C)=O (configuration not stated) | > 20 µM | 31 | 8 |  | 
50 | 30 | 4 | COc1ccc(-c2cc(=O)c3c(O)cc(OCC(=O)N4CCN(Cc5ccc(OC)c(OC)c5OC)CC4)cc3o2)cc1O | 6 µM |  |  | 11 | 78
55 | 75 | 2 | COc1ccc(C2CC(=O)c3c(OC(C)=O)cc(OCC(=O)N4CCN(Cc5ccc(OC)c(OC)c5OC)CC4)cc3O2)cc1OC(C)=O (configuration not stated) | > 20 µM | 31 | 10 |  | 
82 | 75 | 72 | COc1ccc(C2CC(=O)c3c(OC(=O)C(C)(C)C)cc(OCC(=O)N4CCN(Cc5ccc(OC)c(OC)c5OC)CC4)cc3O2)cc1OC(=O)C(C)(C)C (configuration not stated) | > 20 µM | 45 | 18 |  | 
10 | 59 | 1 | CCOC(=O)COc1cc(OCC(=O)N2CCN(Cc3ccc(OC)c(OC)c3OC)CC2)c2c(=O)cc(-c3ccc(OC)c(OCC(=O)OCC)c3)oc2c1 | > 20 µM |  |  |  | 1
50 | 69 | 4 | COc1ccc(C2CC(=O)c3c(O)cc(OCC(=O)N4CCN(Cc5ccc(OC)c(OC)c5OC)CC4)cc3O2)cc1O (configuration not stated) | 16 µM |  |  | 11 | 42
0 | 0 | 0 | COc1ccc(C2CC(=O)c3c(O)cc(OCC(=O)N4CC[N+](C)(Cc5ccc(OC)c(OC)c5OC)CC4)cc3O2)cc1O.[I-] (configuration not stated) | > 20 µM |  |  |  | 1

Second part, the compound before the results:

SMILES | Relative JC-1 accumulation [1] | Relative JC-1 accumulation [4] | Relative JC-1 accumulation [5] | IC50 (K562 [2]) | Modulation factor [3] | Modulation factor [6] | Modulation factor (K562 [7]) | Modulation factor [8]
COc1ccc(/C=C/C(=O)c2c(O)cc(OCC(=O)N3CCN(Cc4ccc(OC)c(OC)c4OC)CC3)cc2O)cc1O | 17 | 21 | 3 | > 20 µM | 45 | 9 |  | 
COc1ccc(-c2cc(=O)c3c(OCC(=O)N4CCN(Cc5ccc(OC)c(OC)c5OC)CC4)cc(OCc4ccccc4)cc3o2)cc1OCc1ccccc1 | 50 | 56 | 28 | 8 µM | 45 | 14 |  | 
COc1ccc(-c2cc(=O)c3c(OCC(=O)N4CCN(Cc5ccc(OC)c(OC)c5OC)CC4)cc(O)cc3o2)cc1O | 0 | 0 | 0 | > 20 µM |  |  |  | 1
COc1ccc(C2CC(=O)c3c(O)cc(OCC(=O)N4CCN(Cc5ccc(OC)c(OC)c5)CC4)cc3O2)cc1O (configuration not stated) | 9 | 31 | 0 | > 20 µM |  |  | 4 | 31
CCOC(=O)COc1cc(O)c2c(=O)cc(-c3ccc(OC)c(OCC(=O)N4CCN(Cc5ccccc5Cl)CC4)c3)oc2c1 | 13 | 24 | 7 | > 20 µM |  |  | 2 | 7
COc1ccc(CCN(C)CCCC(C#N)(c2ccc(OC)c(OC)c2)C(C)C)cc1OC (configuration not stated) [VERAPAMIL] |  |  |  | 37 µM | 31 | 7 |  | 
CCOC(=O)COc1cc(-c2cc(=O)c3c(O)cc(OCC(=O)N4CCN(Cc5cc(OC)c(OC)c(OC)c5)CC4)cc3o2)ccc1OC | 26 | 24 | 2 | > 20 µM |  |  | 3 | 31
COc1ccc(-c2cc(=O)c3c(O)cc(O)cc3o2)cc1OCC(=O)N1CCN(Cc2ccc(OC)c(OC)c2OC)CC1 | 0 | 0 | 0 | > 20 µM | 1 |  |  | 
CCOC(=O)COc1cc(O)c2c(=O)cc(-c3ccc(OC)c(OCC(=O)N4CCN(Cc5ccc(OC)c(OC)c5)CC4)c3)oc2c1 | 26 | 31 | 4 | 9 µM |  |  | 2 | 25
CCOC(=O)COc1cc(-c2cc(=O)c3c(O)cc(OCC(=O)N4CCN(Cc5ccc(Cl)cc5)CC4)cc3o2)ccc1OC | 14 | 23 | 6 | 14 µM |  |  | 4 | 22
CCOC(=O)COc1cc(-c2cc(=O)c3c(O)cc(OCC(=O)N4CCN(Cc5ccccc5)CC4)cc3o2)ccc1OC | 35 | 38 | 10 | > 20 µM |  |  | 4 | 21
CCOC(=O)COc1cc(-c2cc(=O)c3c(O)cc(OCC(=O)N4CCN(Cc5ccc(OC)c(OC)c5)CC4)cc3o2)ccc1OC | 28 | 27 | 3 | > 20 µM |  |  | 4 | 23
COc1ccc(C2CC(=O)c3c(O)cc(OCC(=O)N4CCN(Cc5cccc(OC)c5OC)CC4)cc3O2)cc1O (configuration not stated) | 2 | 6 | 0 | > 20 µM |  |  | 4 | 28
COc1ccc(-c2cc(=O)c3c(O)cc(O[C@@H]4O[C@H](CO)[C@H](O)[C@@H](O)[C@H]4O)cc3o2)cc1OCC(=O)N1CCN(Cc2ccc(OC)c(OC)c2OC)CC1 | 0 | 0 | 0 | > 20 µM | 1 |  |  | 
COc1ccc(CCC(=O)c2c(O)cc(OCC(=O)N3CCN(Cc4ccc(OC)c(OC)c4OC)CC3)cc2O)cc1O |  | 5 | 2 | > 20 µM | 3 |  |  | 
CCOC(=O)COc1cc(-c2cc(=O)c3c(O)cc(OCC(=O)N4CCN(Cc5cccc(OC)c5OC)CC4)cc3o2)ccc1OC | 22 | 28 | 2 | > 20 µM |  |  | 5 | 24
CCOC(=O)COc1cc(O)c2c(=O)cc(-c3ccc(OC)c(OCC(=O)N4CCN(Cc5cc(OC)c(OC)c(OC)c5)CC4)c3)oc2c1 | 56 | 55 | 5 | 11 µM |  |  | 5 | 25
COc1ccc(-c2cc(=O)c3c(O)cc(O[C@@H]4O[C@H](CO[C@@H]5O[C@@H](C)[C@H](O)[C@@H](O)[C@H]5O)[C@@H](O)[C@H](O)[C@H]4O)cc3o2)cc1OCC(=O)N1CCN(Cc2ccc(OC)c(OC)c2OC)CC1 | 0 | 0 | 0 | > 20 µM | 1 |  |  | 
COc1ccc(-c2cc(=O)c3c(O)cc(OCC(=O)N4CCN(Cc5ccc(OC)c(OC)c5OC)CC4)cc3o2)cc1OCC(=O)N1CCN(Cc2ccc(OC)c(OC)c2OC)CC1 | 60 | 53 | 22 | 2 µM |  |  | 1 | 
